From ChEMBL document CHEMBL1138436, “Biological activity and chemistry of taxoids from the Japanese yew, Taxus cuspidata” (J Nat Prod, 2004)
In brackets after ≈: the same amount, converted by molar mass.

Columns and labels:
[1] = Reversal of multidrug resistance in human 2780AD cells assessed as increase in vincristine accumulation at 10 ug/ml relative to verapamil; assay type: functional, A2780 ADR
KB = assay: Cytotoxicity against human KB cells; assay type: functional, cell-based
[2] = Reversal of multidrug resistance in human 2780AD cells assessed as increase in vincristine accumulation at 1 ug/ml relative to verapamil; assay type: functional, A2780 ADR
P388 [3] = assay: Antitumor activity against vincristine-resistant mouse P388 cells implanted in CDF1 mouse at 0.1 mg/kg assessed as median survival time relative to control; assay type: functional
In short: (§1)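 CDF1 mice were implanted i.p. with P388/VCR (vincristine-resistant) leukemia cells on day 0. Vincristine was given i.p. daily for 5 days, alone or together with a taxoid at 200 mg/kg. There were 5 mice per group. T/C (%) is the median survival time of treated mice divided by that of untreated control mice.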

P388 [4] = assay: Antitumor activity against vincristine-resistant mouse P388 cells implanted in CDF1 mouse at 0.2 mg/kg assessed as median survival time relative to control; assay type: functional; in short: as §1

SMILES	IC50 (KB)	also measured
C=C1[C@@H](OC(=O)/C=C/c2ccccc2)CC[C@@]2(C)[C@@H](OC(C)=O)[C@H](OC(C)=O)C3=C(C)C(=O)C[C@@H]([C@@H](O)[C@H]12)C3(C)C		Activity [1]: 191%
C=C1[C@@H](OC(=O)/C=C/c2ccccc2)CC[C@@]2(C)[C@@H](O)[C@H](OC(C)=O)C3=C(C)C(=O)C[C@@H]([C@@H](OC(C)=O)[C@H]12)C3(C)C	80 ng/mL (≈ 142 nM)	Activity [1]: 185%
C=C1[C@@H](OC(=O)/C=C/c2ccccc2)CC[C@@]2(C)[C@@H](OC(C)=O)[C@H](OC(C)=O)[C@@]34O[C@]3(C)C(=O)C[C@@H]([C@@H](OC(C)=O)[C@H]12)C4(C)C		Activity [2]: 142%
C/C=C(\C)C(=O)N[C@@H](c1ccccc1)[C@@H](O)C(=O)O[C@H]1C[C@@]2(O)[C@@H](OC(=O)c3ccccc3)[C@@H]3[C@]4(OC(C)=O)CO[C@@H]4C[C@H](O)[C@@]3(C)C(=O)[C@H](OC(C)=O)C(=C1C)C2(C)C [CEPHALOMANNINE]	1.5 ng/mL (≈ 1.8 nM)	
CC(=O)O[C@@]12CO[C@@H]1C[C@H](O)[C@@]1(C)C(=O)[C@H](O)C3=C(C)[C@@H](OC(=O)[C@H](O)[C@@H](NC(=O)c4ccccc4)c4ccccc4)C[C@@](O)([C@@H](OC(=O)c4ccccc4)[C@H]21)C3(C)C	1.5 ng/mL (≈ 1.85 nM)	
C=C1[C@@H](OC(=O)/C=C/c2ccccc2)CC[C@@]2(C)[C@@H](OC(C)=O)[C@H](OC(C)=O)[C@@]34[C@H](C)C(=O)C[C@@](O)([C@@H](OC(C)=O)[C@@]132)C4(C)C		Activity [2]: 204%
C=C1[C@@H](OC(=O)/C=C/c2ccccc2)C[C@H](OC(C)=O)[C@@]2(COC(C)=O)[C@@H](OC(C)=O)[C@H](O)[C@]3(O)[C@@]4(C)CO[C@]3(C)C(=O)C[C@H]4[C@@H](OC(C)=O)[C@H]12 [TAXUSPINE T]	80 ng/mL (≈ 112 nM)	
CC(=O)O[C@@]12CO[C@@H]1C[C@@H](O)[C@@]1(C)C(=O)[C@H](O)C3=C(C)[C@@H](OC(=O)[C@H](O)[C@@H](NC(=O)c4ccccc4)c4ccccc4)C[C@@](O)([C@@H](OC(=O)c4ccccc4)[C@H]21)C3(C)C	1.5 ng/mL (≈ 1.85 nM)	
CC[C@]1(O)C[C@H]2CN(CCc3c([nH]c4ccccc34)[C@@](C(=O)OC)(c3cc4c(cc3OC)N(C=O)[C@H]3[C@@](O)(C(=O)OC)[C@H](OC(C)=O)[C@]5(CC)C=CCN6CC[C@]43[C@@H]65)C2)C1 [VINCRISTINE]		T/C (P388 [3]): 92%; T/C (P388 [4]): 110%
C=C1[C@@H](OC(=O)/C=C/c2ccccc2)C[C@H](OC(C)=O)[C@@]2(C)[C@@H](OC(C)=O)[C@H](OC(C)=O)[C@]3(O)[C@@]4(C)CO[C@]3(C)C(=O)C[C@H]4[C@@H](OC(C)=O)[C@H]12 [TAXAGIFINE]	80 ng/mL (≈ 115 nM)	
CCCCCC(=O)N[C@@H](c1ccccc1)[C@@H](O)C(=O)O[C@H]1C[C@@]2(O)[C@@H](OC(=O)c3ccccc3)[C@@H]3[C@]4(OC(C)=O)CO[C@@H]4C[C@H](O)[C@@]3(C)C(=O)[C@H](OC(C)=O)C(=C1C)C2(C)C [TAXOL C]	1.5 ng/mL (≈ 1.77 nM)	
